Compound activity deposited in PubChem by Broad Institute.
The sample as a whole holds a higher share of hits than the screen did.
T cruzi intra: inhibitors of intracellular Trypanosoma cruzi. intracellular Trypanosoma cruzi in host cells, plate reader. activity score (inhibition), % at 5.01 µM. 22,000 compounds, 4.9% hits. AID 651903; in the data active = activity score above about 55%;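 also: parasites and compound incubated about four days before reading; 0% = median of neutral control wells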
A1 apoptosis 2: A1 inhibition read as caspase activation. MEF A1-2A-BIM cells, caspase-Glo luminescence, 3 h; percent of clofoctol response, DMSO zero. caspase activation, % (test concentration not listed). 24,000 tested, under 10 active. AID 2465; in the data active = caspase activation above about 5.9%
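System: mouse embryonic fibroblasts co-expressing A1 and BIM (A1-2A-BIM), primed for A1 dependence; amount: 2500 cells/well; doses: 50 nL pinned compound; schedule: cells settled overnight, compound exposure 3 h at 37 °C, 5% CO2; detection: Caspase-Glo 3/7 luminescence, 1 h at room temperature; read-out: Caspase-3/7 activation, seen as rise in luminescence signal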
INS-1E ATP HTS: INS-1E beta cell protection from cytokine death. INS-1E cytokine-induced death, ATP luminescence, 48 h; normalised: neutral wells 0, positive control 100. AID 488910. 20,000 compounds, 0.1% hits. protection from cytokine-induced ATP loss, % at 10 µM;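 active = mean replicate protection from cytokine-induced ATP loss at least 50% and at least 75% of replicates each reaching 50%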
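Test system: INS-1E rat cells | Quantity: 8000 cells per well | Medium: Phenol-red-free RPMI with 5% fetal bovine serum | Reagent: Cytokine cocktail of IFN-γ, TNF-α and IL-1β | Doses: One compound concentration, pin transfer | Timing: 48 h co-treatment, 10 min post-lysis read | Technique: Luminescent ATP assay (CellTiter-Glo)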
* hit, by the source's call.

For COc1ccc(O)c(/C=N/NC(=O)c2ccccn2)c1 the results were T cruzi intra 0 and INS-1E ATP HTS -8.
Screening COc1ccc(S(=O)(=O)Nc2ccc3c(c2)CC(=O)N([C@H](C)CO)C[C@@H](C)[C@H](CN(C)Cc2ccc(C(=O)Nc4ccccc4N)cc2)O3)cc1 returned A1 apoptosis 2 -1.
O=C(O)CCCCCC(=O)NN=C1CCCCCCC1 was read as T cruzi intra -12, A1 apoptosis 2 0 and INS-1E ATP HTS 0.
`C[C@@H]1CN([C@@H](C)CO)C(=O)Cc2cc(NS(=O)(=O)c3ccc(Cl)cc3)ccc2O[C@@H]1CN(C)Cc1ccc(C(=O)Nc2ccccc2N)cc1` gave A1 apoptosis 2 1.
C[C@@H]1CN([C@@H](C)CO)C(=O)Cc2cc(NC(=O)Nc3ccc(F)cc3)ccc2O[C@H]1CN(C)Cc1ccc(C(F)(F)F)cc1 was read as A1 apoptosis 2 -1.
Screening C[C@@H]1CN([C@@H](C)CO)C(=O)c2cccc(NC(=O)c3ccncc3)c2O[C@H]1CN(C)Cc1ccc(Oc2ccccc2)cc1 returned T cruzi intra 80*, A1 apoptosis 2 0 and INS-1E ATP HTS -7.
For C[C@H](CO)N1C[C@H](C)[C@H](CN(C)S(=O)(=O)c2cn(C)cn2)Oc2ccc(NS(=O)(=O)c3cn(C)cn3)cc2C1=O the results were T cruzi intra 5, A1 apoptosis 2 -1 and INS-1E ATP HTS -3.
For O=C(CCCCC(=O)N/N=C/c1cccnc1Br)NO the results were A1 apoptosis 2 1.
For C[C@@H]1CN([C@H](C)CO)C(=O)Cc2cc(NC(=O)C3CCCCC3)ccc2O[C@H]1CN(C)Cc1ccc(C(F)(F)F)cc1 the results were T cruzi intra 58* and INS-1E ATP HTS -12.
Screening C[C@@H]1CCCCO[C@@H](CN(C)Cc2ccccc2)[C@H](C)CN([C@@H](C)CO)C(=O)c2cc(NC(=O)Nc3cccc4ccccc34)ccc2O1 returned A1 apoptosis 2 -1.
`C[C@@H]1CN([C@H](C)CO)C(=O)Cc2cc(NC(=O)Cc3ccccc3)ccc2O[C@@H]1CN(C)Cc1ccc(-c2ccccc2)cc1` gave T cruzi intra 72*, A1 apoptosis 2 1 and INS-1E ATP HTS -62.
C[C@H](CO)N1C[C@H](C)[C@H](CN(C)C(=O)Nc2cccc3ccccc23)Oc2ccc(NS(=O)(=O)c3ccc(Cl)cc3)cc2CC1=O was read as T cruzi intra -6 and INS-1E ATP HTS -6.
`C[C@H](CO)N1C[C@H](C)[C@H](CN(C)S(=O)(=O)c2ccc(F)cc2)Oc2ccc(NS(=O)(=O)c3ccc(F)cc3)cc2C1=O` gave T cruzi intra 68* and A1 apoptosis 2 1.
For C[C@H](CO)N1C[C@H](C)[C@H](CN(C)Cc2ccc(-c3ccccc3)cc2)Oc2ccc(NC(=O)Nc3ccc4c(c3)OCO4)cc2C1=O the results were T cruzi intra -7 and A1 apoptosis 2 -2.
C[C@H]1CN([C@@H](C)CO)C(=O)c2cccc(NC(=O)c3ccncc3)c2O[C@@H]1CN(C)Cc1ccc(Cl)c(Cl)c1 was read as T cruzi intra 77*, A1 apoptosis 2 -2 and INS-1E ATP HTS -10.
For C[C@@H]1CN([C@H](C)CO)C(=O)Cc2cc(NC(=O)Nc3cccc4ccccc34)ccc2O[C@@H]1CN(C)Cc1ccc(-c2ccccc2)cc1 the results were T cruzi intra inconclusive, A1 apoptosis 2 1 and INS-1E ATP HTS -2.
`COc1ccc(S(=O)(=O)Nc2ccc3c(c2)CC(=O)N([C@H](C)CO)C[C@@H](C)[C@@H](CN(C)Cc2ccc(C(F)(F)F)cc2)O3)cc1` gave T cruzi intra 65*, A1 apoptosis 2 0 and INS-1E ATP HTS -46.
`O=C(CCCCC(=O)N/N=C/c1cc(O)ccc1O)NO` gave T cruzi intra 13, A1 apoptosis 2 0 and INS-1E ATP HTS 41.
`O=C1O[C@@H](c2ccccc2)[C@@H](c2ccccc2)N2[C@@H](c3ccc(OCCO)cc3)[C@]3(C(=O)Nc4ccccc43)[C@@H](C(=O)NC[C@H](O)c3ccccc3)[C@H]12` gave A1 apoptosis 2 1.
NC(=O)COc1ccccc1/C=N/NC(=O)CCCCCC(=O)NO was read as A1 apoptosis 2 1.
`C=CC(CO)NS(=O)(=O)c1ccc(Br)cc1` (stereo not given) gave A1 apoptosis 2 -1.
Screening Cc1noc(C)c1NC(=O)N(C)C[C@H]1Oc2ccc(NC(=O)CCN3CCOCC3)cc2C(=O)N([C@@H](C)CO)C[C@H]1C returned T cruzi intra 5 and INS-1E ATP HTS 4.
COc1ccc(S(=O)(=O)Nc2cccc3c2O[C@H](CN(C)C(=O)Nc2ccc(F)cc2)[C@@H](C)CN([C@H](C)CO)C3=O)cc1 was read as T cruzi intra 6 and INS-1E ATP HTS -2.
Screening C[C@H]1CN([C@@H](C)CO)C(=O)c2cc(NS(=O)(=O)c3ccc(F)cc3)ccc2O[C@@H]1CN(C)S(=O)(=O)c1ccc(Cl)cc1 returned T cruzi intra 5, A1 apoptosis 2 0 and INS-1E ATP HTS 0.
C[C@@H]1CN([C@@H](C)CO)C(=O)c2cccc(NC(=O)c3ccc(-c4nccs4)cc3)c2O[C@H]1CN(C)C(=O)Nc1ccc(C(F)(F)F)cc1 was read as T cruzi intra 68* and INS-1E ATP HTS 1.
For Cc1noc(C)c1S(=O)(=O)Nc1ccc2c(c1)C(=O)N([C@H](C)CO)C[C@H](C)[C@H](CN(C)Cc1ccc3c(c1)OCO3)O2 the results were T cruzi intra 58* and INS-1E ATP HTS -11.
For C[C@@H]1CCCCO[C@@H](CN(C)Cc2ccncc2)[C@@H](C)CN([C@@H](C)CO)C(=O)c2cc(NC(=O)Nc3ccc(C(F)(F)F)cc3)ccc2O1 the results were A1 apoptosis 2 0.
`CC1(C)COC(CCC/C=N/NC(=O)CCCCCCC(=O)O)OC1` gave T cruzi intra -27 and INS-1E ATP HTS 1.
Screening C[C@H]1CN([C@@H](C)CO)C(=O)Cc2cc(NC(=O)Nc3ccc(F)cc3)ccc2O[C@H]1CN(C)Cc1ccc(Cl)c(Cl)c1 returned T cruzi intra 64*, A1 apoptosis 2 2 and INS-1E ATP HTS -52.
CNC[C@H]1OCCCC[C@@H](C)Oc2ccc(NC(=O)c3ccccc3)cc2C(=O)N([C@H](C)CO)C[C@@H]1C was read as T cruzi intra 15, A1 apoptosis 2 -1 and INS-1E ATP HTS 4.
For Cc1ccsc1/C=N/NC(=O)CCCCCC(=O)O the results were T cruzi intra -34, A1 apoptosis 2 0 and INS-1E ATP HTS 6.
`C[C@@H]1CN([C@@H](C)CO)C(=O)Cc2cc(NC(=O)Nc3cccc4ccccc34)ccc2O[C@@H]1CN(C)Cc1ccc(-c2ccccc2)cc1` gave T cruzi intra 50 and INS-1E ATP HTS 1.
`COc1cc(Cl)c(/C=N\NC(=O)CCCCC(=O)NO)c(Cl)c1OC` gave T cruzi intra 18, A1 apoptosis 2 -1 and INS-1E ATP HTS 68*.
